Results on two molecules are retold here after ChEMBL document CHEMBL2429859, “Inhibiting aberrant signal transducer and activator of transcription protein activation with tetrapodal, small molecule Src homology 2 domain binders: promising agents against multiple myeloma” (J Med Chem, 2013).

As a reminder, the inhibition is how much of the control response was suppressed.

Data set [1] has as its target T1, Signal transducer and activator of transcription 3 (Homo sapiens, UniProt P40763). In words: Inhibition of Stat3-mediated luciferase expression in human XG6 cells at 15 to 30 uM after 6 hrs relative to control. Type of data set: cell-based. In a few lines:
(§1)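 Myeloma cells stably carried a Stat3-driven firefly luciferase reporter (puromycin-selected) and a CMV-driven Renilla luciferase internal control (hygromycin-selected), each selected for 2 weeks. After drug treatment, dual luciferase activity was read as relative luciferase units, firefly/Renilla.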

The target of data set [2] is Tyrosine-protein kinase JAK2 (Homo sapiens) (UniProt O60674). Nature of the data set: Inhibition of JAK2 JH1 domain (unknown origin) assessed as residual activity at 5 uM relative to control. Put shortly: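 Kinase profiling used a KinomeScan at 5 µM across 132 kinases, including 37 with SH2 domains.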
Data set [3] addresses T1, Signal transducer and activator of transcription 3. Nature of the data set: Inhibition of Stat3-mediated luciferase expression in human 8226 cells at 15 to 30 uM after 6 hrs relative to control. Type of data set: cell-based. Put shortly:
as §1

The test system of data set [4] is RPMI-8226. In words: Induction of apoptosis in human RPMI8226 cells at 10 to 20 uM by annexin V/propidium iodide staining-based flow cytometric analysis. The class given is functional, cell-based. The note with it: TDE = time-dependent effect. In a few lines:
(§2)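 Apoptosis was measured by flow cytometry of Annexin V and propidium iodide staining. Viable, early apoptotic and late apoptotic cells were scored by quadrant, with time points at 24 and 48 h.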
Background: A flow cytometer gives signals particle by particle.

For data set [5], the system named is JJN-3. In words: Induction of apoptosis in human JJN-3 cells at 10 to 20 uM by annexin V/propidium iodide staining-based flow cytometric analysis. The class given is functional, cell-based. Put shortly: as §2
The subject of data set [6] is JJN-3. In words: Inhibition of total Stat3 level in human JJN-3 cells at 10 to 30 uM after 6 hrs by Western blot analysis. Type of data set: functional, cell-based. Put shortly: (§3)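 Treated cells were washed in cold PBS and lysed 30 min on ice in Tris-HCl pH 7.4/NaCl/EDTA/1% NP-40 with PMSF, vanadate and protease inhibitors. Lysates were Bradford-normalized, and 10-30 µg protein was run on 7-10% SDS-PAGE and transferred to PVDF. Blots were blocked in 5% BSA/TBST, probed overnight at 4 °C, then with HRP secondary, and detected by ECL.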

A short description of data set [7]: Cytotoxicity against BMNC isolated from multiple myeloma patient assessed as inhibition of hematopoietic progenitor colony formation at 30 uM. The note with it: human.
The nature of data set [8]: Cytotoxicity against CD138-positive BMNC isolated from multiple myeloma patient assessed as cell viability at 20 uM. Type of data set: functional. As to conditions: Homo sapiens, read-out: Activity. In a few lines: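 Bone marrow mononuclear cells were isolated by Ficoll-Paque separation from 6 myeloma patient aspirates, cultured, and treated with compound. Cells were stained for CD138 and Annexin V, and the decrease in CD138+ (myeloma) and CD138- (non-myeloma) populations was reported.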

Data set [9] has as its system JJN-3. Nature of the data set: Inhibition of total Stat3 level in human JJN-3 cells at 5 to 10 uM after 6 hrs by Western blot analysis. Type of data set: functional, cell-based. Put shortly:
as §3
On the technique in general: In western blotting, separated proteins are transferred to a membrane and probed.

For data set [10], the system named is XG6. In words: Cytotoxicity against human XG6 cells assessed as cell viability at 7.5 uM after 72 hrs by MTT assay. Type of data set: functional, cell-based. In a few lines:
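Myeloma lines were seeded at 1-3 x 10^4 cells per well onto compound or vehicle, in triplicate, and cultured 72 h at 37 °C in 5% CO2. Viability was measured colorimetrically by MTT assay relative to DMSO control. EC50 was fitted to a standard dose-response curve where applicable.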
A general note: Tetrazolium assays rely on reduction of a dye to a coloured formazan, in cell work by metabolically active cells.

Data set [11] has as its target T1, Signal transducer and activator of transcription 3. In words: Inhibition of Stat3-mediated luciferase expression in human XG6 cells at 7.5 to 15 uM after 6 hrs relative to control. The class given is cell-based. In a few lines:
as §1

Data set [12] deals with JJN-3. In words: Induction of apoptosis in human JJN-3 cells assessed as induction of PARP cleavage at 5 to 10 uM by Western blot analysis. The class given is functional, cell-based. In a few lines:
as §3

In data set [13] the test system is RPMI-8226. Nature of the data set: Induction of apoptosis in human RPMI8226 cells at 10 to 15 uM by annexin V/propidium iodide staining-based flow cytometric analysis. As to conditions: TDE = time-dependent effect. The class given is functional, cell-based. In a few lines: as §2
For data set [14], the system named is JJN-3. In words: Induction of apoptosis in human JJN-3 cells at 10 to 15 uM by annexin V/propidium iodide staining-based flow cytometric analysis. The class given is functional, cell-based. In a few lines: as §2

Each structure is given as a SMILES string. Activity calls are given as the source filed them. The calls are words filed in the database; no cut-off is given here.

T1 sequence (P40763 whole entry): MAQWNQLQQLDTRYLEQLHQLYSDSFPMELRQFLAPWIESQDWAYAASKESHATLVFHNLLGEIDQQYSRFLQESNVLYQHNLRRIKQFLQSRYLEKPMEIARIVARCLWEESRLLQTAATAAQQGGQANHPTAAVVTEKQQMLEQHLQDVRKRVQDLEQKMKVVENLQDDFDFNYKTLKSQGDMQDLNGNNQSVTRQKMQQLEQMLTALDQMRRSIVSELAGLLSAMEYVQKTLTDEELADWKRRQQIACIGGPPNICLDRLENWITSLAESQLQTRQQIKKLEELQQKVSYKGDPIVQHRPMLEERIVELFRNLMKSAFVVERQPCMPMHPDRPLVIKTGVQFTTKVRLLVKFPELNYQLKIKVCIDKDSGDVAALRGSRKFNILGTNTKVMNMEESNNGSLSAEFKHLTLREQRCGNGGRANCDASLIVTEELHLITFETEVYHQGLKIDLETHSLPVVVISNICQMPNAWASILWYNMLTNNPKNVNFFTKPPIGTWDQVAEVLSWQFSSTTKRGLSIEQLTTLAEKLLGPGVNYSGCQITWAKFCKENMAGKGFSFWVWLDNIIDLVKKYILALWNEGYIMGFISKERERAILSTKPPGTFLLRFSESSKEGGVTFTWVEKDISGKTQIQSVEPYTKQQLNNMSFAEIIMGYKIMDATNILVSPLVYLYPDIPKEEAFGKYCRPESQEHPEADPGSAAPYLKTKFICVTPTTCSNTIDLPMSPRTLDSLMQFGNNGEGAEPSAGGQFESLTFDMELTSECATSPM
Chain of Tyrosine-protein kinase JAK2 (Homo sapiens) (O60674 whole entry, the tested form may be a part): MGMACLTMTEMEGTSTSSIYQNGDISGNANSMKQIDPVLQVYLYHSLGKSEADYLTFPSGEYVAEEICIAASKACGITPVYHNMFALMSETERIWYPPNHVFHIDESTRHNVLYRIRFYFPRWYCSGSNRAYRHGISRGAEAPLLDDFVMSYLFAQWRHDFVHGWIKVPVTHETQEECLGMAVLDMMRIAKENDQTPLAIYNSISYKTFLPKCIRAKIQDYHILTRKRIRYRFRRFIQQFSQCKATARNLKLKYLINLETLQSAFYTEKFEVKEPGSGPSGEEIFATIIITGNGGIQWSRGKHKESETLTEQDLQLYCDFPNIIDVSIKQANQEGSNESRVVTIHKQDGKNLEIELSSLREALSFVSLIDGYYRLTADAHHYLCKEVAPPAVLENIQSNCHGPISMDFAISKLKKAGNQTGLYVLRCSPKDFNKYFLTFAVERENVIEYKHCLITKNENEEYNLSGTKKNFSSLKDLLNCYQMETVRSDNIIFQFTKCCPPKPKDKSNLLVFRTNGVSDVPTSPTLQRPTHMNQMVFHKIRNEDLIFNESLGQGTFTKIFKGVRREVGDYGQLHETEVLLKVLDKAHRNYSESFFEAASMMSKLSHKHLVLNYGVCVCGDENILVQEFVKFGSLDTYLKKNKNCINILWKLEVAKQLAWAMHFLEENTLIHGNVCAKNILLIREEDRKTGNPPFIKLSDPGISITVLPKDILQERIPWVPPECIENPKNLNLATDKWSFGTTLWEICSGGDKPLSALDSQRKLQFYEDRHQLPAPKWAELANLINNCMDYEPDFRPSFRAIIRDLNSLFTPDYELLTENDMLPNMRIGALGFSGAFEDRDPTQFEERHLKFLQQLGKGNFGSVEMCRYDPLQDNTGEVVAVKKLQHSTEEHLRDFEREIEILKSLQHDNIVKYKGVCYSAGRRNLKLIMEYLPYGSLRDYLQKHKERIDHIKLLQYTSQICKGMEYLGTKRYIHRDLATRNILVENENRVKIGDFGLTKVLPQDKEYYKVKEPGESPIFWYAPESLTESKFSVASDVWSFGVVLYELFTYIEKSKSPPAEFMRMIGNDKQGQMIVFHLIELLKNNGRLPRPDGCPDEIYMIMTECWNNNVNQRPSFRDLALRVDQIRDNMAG

With `Cc1ccc(S(=O)(=O)N(CC(=O)N(Cc2ccc(C3CCCCC3)cc2)c2ccc(C(=O)O)c(O)c2)Cc2ccccc2C(F)(F)F)cc1`, the inhibition in [1] and in data set [3] was 50% in each case. Besides, the results for the Activity in data set [2], in data set [4] and in data set [7] were 84%, “tde” and “Non-toxic”, respectively. For the same molecule, the result in [5] was Active. In addition, the inhibition result in data set [6] was “inactive”. In addition, in [8], the viability at 20 µM was more than 50%.

On to `O=C(O)c1ccc(N(Cc2ccc(C3CCCCC3)cc2)C(=O)CN(Cc2ccccc2C(F)(F)F)S(=O)(=O)c2c(F)c(F)c(F)c(F)c2F)cc1O`, for which, in data set [9], the inhibition result is “inactive”. In addition, the outcome in data set [10], in data set [12] and in [14] was Active. Further, in [11], the inhibition is 50%. Besides, in data set [13], the Activity entry is “tde”.
